Measured values published in ChEMBL document CHEMBL5058577, “EUbOPEN Chemogenomics Library 2 (Multiplex)” (2022).

System: U2OS
Experiment: Multiplex assay against U2OS
Type: toxicity, cell-based
Details: human
How it was run: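 Imaging took place on a CQ1 microscope at 37°C and 5% CO2 once compound had been added to live cells stained at seeding with Hoechst33342, BioTracker Green Microtubule Cytoskeleton Dye, MitoTracker Red and Annexin V Alexa Fluor 680. CellPathfinder machine-learning gating classed cells as Hoechst high-intensity objects or normal cells, classed normal cells as having healthy, pyknosed or fragmented nuclei, and classed pyknosed cells as mitotic or apoptotic. Tubulin, mitochondrial-mass and membrane-permeability phenotypes are per cents of the healthy-nucleus cells.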

[1] = 12 h, 1 µM, compound concentration 1 uM, replicate 1
[2] = 12 h, 1 µM, compound concentration 1 uM, replicate 2
[3] = 12 h, 10 µM, compound concentration 10 uM, replicate 1
[4] = 12 h, 10 µM, compound concentration 10 uM, replicate 2
[5] = 24 h, 1 µM, compound concentration 1 uM, replicate 1
[6] = 24 h, 1 µM, compound concentration 1 uM, replicate 2
[7] = 24 h, 10 µM, compound concentration 10 uM, replicate 1
[8] = 24 h, 10 µM, compound concentration 10 uM, replicate 2
[9] = 48 h, 1 µM, compound concentration 1 uM, replicate 1
[10] = 48 h, 1 µM, compound concentration 1 uM, replicate 2
[11] = 48 h, 10 µM, compound concentration 10 uM, replicate 1
[12] = 48 h, 10 µM, compound concentration 10 uM, replicate 2

## CN1C[C@H](C(=O)N[C@]2(C)O[C@@]3(O)[C@@H]4CCCN4C(=O)[C@H](Cc4ccccc4)N3C2=O)C[C@@H]2c3cccc4[nH]cc(c34)C[C@H]21.CS(=O)(=O)O [DIHYDROERGOTAMINE MESYLATE]
[1]
  Population Apoptotic (%): 82%
  Population Fragmented Nuclei (%): 24%
  Population Healthy Nuclei (%): 65%
  Population Hoechst High Intensity Objects (%): 1%
  Population Membrane Permeable-Phenotype (%): 6%
  Population Mitochondria Different-Phenotype (%): 2%
  Population Mitotic Cells (%): 17%
  Population Normal (%): 98%
  Population Pyknosed Nuclei (%): 10%
  Population Tubulin-Different-Phenotype (%): 2%
  Total Cell Count: 233
[2]
  Population Apoptotic (%): 84%
  Population Fragmented Nuclei (%): 23%
  Population Healthy Nuclei (%): 63%
  Population Membrane Permeable-Phenotype (%): 14%
  Population Mitochondria Different-Phenotype (%): 1%
  Population Mitotic Cells (%): 15%
  Population Pyknosed Nuclei (%): 13%
  Population Tubulin-Different-Phenotype (%): 7%
  Total Cell Count: 101
[3]
  Population Apoptotic (%): 71%
  Population Fragmented Nuclei (%): 19%
  Population Healthy Nuclei (%): 73%
  Population Hoechst High Intensity Objects (%): 2%
  Population Membrane Permeable-Phenotype (%): 5%
  Population Mitochondria Different-Phenotype (%): 1%
  Population Mitotic Cells (%): 28%
  Population Normal (%): 97%
  Population Pyknosed Nuclei (%): 7%
  Population Tubulin-Different-Phenotype (%): 3%
  Total Cell Count: 298
[4]
  Population Apoptotic (%): 100%
  Population Healthy Nuclei (%): 77%
  Population Hoechst High Intensity Objects (%): 1%
  Population Mitochondria Different-Phenotype (%): 0%
  Population Mitotic Cells (%): 0%
  Population Normal (%): 98%
  Population Pyknosed Nuclei (%): 2%
  Population Tubulin-Different-Phenotype (%): 0%
  Total Cell Count: 144
[5]
  Population Apoptotic (%): 89%
  Population Fragmented Nuclei (%): 23%
  Population Healthy Nuclei (%): 67%
  Population Hoechst High Intensity Objects (%): 0%
  Population Membrane Permeable-Phenotype (%): 2%
  Population Mitochondria Different-Phenotype (%): 0%
  Population Mitotic Cells (%): 10%
  Population Normal (%): 99%
  Population Pyknosed Nuclei (%): 9%
  Population Tubulin-Different-Phenotype (%): 2%
  Total Cell Count: 307
[6]
  Population Apoptotic (%): 100%
  Population Fragmented Nuclei (%): 21%
  Population Healthy Nuclei (%): 65%
  Population Hoechst High Intensity Objects (%): 1%
  Population Membrane Permeable-Phenotype (%): 8%
  Population Mitochondria Different-Phenotype (%): 2%
  Population Mitotic Cells (%): 0%
  Population Normal (%): 98%
  Population Pyknosed Nuclei (%): 13%
  Population Tubulin-Different-Phenotype (%): 4%
  Total Cell Count: 132
[7]
  Population Apoptotic (%): 88%
  Population Fragmented Nuclei (%): 18%
  Population Healthy Nuclei (%): 73%
  Population Hoechst High Intensity Objects (%): 1%
  Population Membrane Permeable-Phenotype (%): 4%
  Population Mitochondria Different-Phenotype (%): 2%
  Population Mitotic Cells (%): 11%
  Population Normal (%): 98%
  Population Pyknosed Nuclei (%): 8%
  Population Tubulin-Different-Phenotype (%): 2%
  Total Cell Count: 337
[8]
  Population Apoptotic (%): 92%
  Population Fragmented Nuclei (%): 16%
  Population Healthy Nuclei (%): 75%
  Population Mitotic Cells (%): 7%
  Population Tubulin-Different-Phenotype (%): 1%
  Total Cell Count: 163
[9]
  Population Apoptotic (%): 80%
  Population Fragmented Nuclei (%): 14%
  Population Healthy Nuclei (%): 78%
  Population Hoechst High Intensity Objects (%): 2%
  Population Membrane Permeable-Phenotype (%): 2%
  Population Mitochondria Different-Phenotype (%): 2%
  Population Mitotic Cells (%): 19%
  Population Normal (%): 97%
  Population Pyknosed Nuclei (%): 7%
  Population Tubulin-Different-Phenotype (%): 1%
  Total Cell Count: 427
[10]
  Population Apoptotic (%): 90%
  Population Fragmented Nuclei (%): 11%
  Population Healthy Nuclei (%): 76%
  Population Hoechst High Intensity Objects (%): 1%
  Population Membrane Permeable-Phenotype (%): 6%
  Population Mitotic Cells (%): 10%
  Population Normal (%): 98%
  Population Pyknosed Nuclei (%): 11%
  Population Tubulin-Different-Phenotype (%): 4%
  Total Cell Count: 173
[11]
  Population Apoptotic (%): 95%
  Population Fragmented Nuclei (%): 14%
  Population Healthy Nuclei (%): 75%
  Population Hoechst High Intensity Objects (%): 3%
  Population Membrane Permeable-Phenotype (%): 7%
  Population Mitochondria Different-Phenotype (%): 3%
  Population Mitotic Cells (%): 4%
  Population Normal (%): 96%
  Population Pyknosed Nuclei (%): 9%
  Population Tubulin-Different-Phenotype (%): 3%
  Total Cell Count: 452
[12]
  Population Apoptotic (%): 100%
  Population Fragmented Nuclei (%): 19%
  Population Healthy Nuclei (%): 72%
  Population Membrane Permeable-Phenotype (%): 3%
  Population Mitochondria Different-Phenotype (%): 1%
  Population Mitotic Cells (%): 0%
  Population Pyknosed Nuclei (%): 8%
  Population Tubulin-Different-Phenotype (%): 2%
  Total Cell Count: 217
